# Test results reported in ChEMBL document CHEMBL4266032, “Methylated Polycyclic Polyprenylated Acylphloroglucinol Derivatives from Hypericum ascyron” (2018).
# Test system: HepG2
# Test: Hepatoprotective activity in human HepG2 cells assessed as inhibition of paracetamol-induced reduction in cell viability at 10 uM pretreated for 1 hr followed by paracetamol addition after 24 hrs by MTT assay relative to control
# Type: functional
# Conditions: not given
# In short: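 HepG2 cells injured with paracetamol; test agents at 10 μM; viability read by MTT and given as % of normal, with protection expressed as % inhibition relative to the paracetamol-only control. Bicyclol at 10 μM served as positive control. Means ± SD, n = 3 (n = 6 for normal and control groups).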
row,SMILES,inhibition at 10 µM
1,CC(C)=CCC[C@]1(C)[C@@H](CC=C(C)C)C[C@]2(C)C(=O)C3=C(O[C@H](C(C)(C)O)[C@H]3O)[C@@]1(C(=O)c1ccccc1)C2=O,68.1%
2,COC(=O)c1cc(OC)c2c(c1-c1c(CO)cc(OC)c3c1OCO3)OCO2 [BICYCLOL],52.6%
3,CC(C)=CCC[C@]1(C)[C@@H](CC=C(C)C)C[C@@]2(C)C(=O)[C@]1(C(=O)c1ccccc1)C(=O)C1=C2O[C@H](C(C)(C)O)[C@@H]1O,30.8%
4,CC(C)=CCC[C@]1(C)[C@@H](CC=C(C)C)C[C@]2(C)C(=O)C3=C(O[C@@H](C(C)(C)O)[C@H]3O)[C@@]1(C(=O)c1ccccc1)C2=O,71.4%
5,CC(C)=CCC1=C2O[C@H](C(C)(C)O)CC[C@]3(C)[C@@H](CC=C(C)C)C[C@](C)(C1=O)C(=O)[C@]23C(=O)c1ccccc1,37.2%
6,CC(C)=CC[C@H]1C[C@]2(C)C(=O)C(C(=O)c3ccccc3)=C3O[C@H](C(C)(C)O)CC[C@@]1(C)[C@]3(CC=C(C)C)C2=O,42.9%

# Test system: SK-N-SH
# Test: Neuroprotective activity against glutamate-induced toxicity in human SK-N-SH cells assessed as cell viability at 10 uM pretreated for 4 hrs followed by glutamate challenge measured after 4 hrs by MTT assay (reference value: 67.7 +/- 1.1%)
# Type: functional
# Conditions: read-out: Activity
row,SMILES,viability at 10 µM
1,CC(C)=CCC[C@]1(C)[C@@H](CC=C(C)C)C[C@]2(C)C(=O)C3=C(O[C@H](C(C)(C)O)[C@H]3O)[C@@]1(C(=O)c1ccccc1)C2=O,78.2%
2,Oc1ccc(/C=C/c2cc(O)cc(O)c2)cc1 [RESVERATROL],82.5%
3,CC(C)=CCC[C@]1(C)[C@@H](CC=C(C)C)C[C@]2(C)C(=O)C3=C(O[C@H](C(C)(C)O)[C@@H]3O)[C@@]1(C(=O)c1ccccc1)C2=O,72.2%
4,CC(C)=CCC[C@]1(C)[C@@H](CC=C(C)C)C[C@]2(C)C(=O)C3=C(O[C@@H](C(C)(C)O)C3)[C@@]1(C(=O)c1ccccc1)C2=O,71.8%
5,CC(C)=CCC[C@]1(C)[C@@H](CC=C(C)C)C[C@@]2(C)C(=O)[C@]1(C(=O)c1ccccc1)C(=O)C1=C2O[C@@H](C(C)(C)O)C1,82.9%
